Measurements: ChEMBL document CHEMBL5653624 (Biochem Pharmacol, 2016)
The source made the active and inactive calls. No cut-off for these calls is given here.

Legend:
RAW264.7 [1] = assay: Antiinflammatory activity in LPS/IFNgamma-stimulated mouse RAW264.7 cells assessed as reduction in HDAC2 expression preincubated for 20 hrs followed by LPS/IFNgamma stimulation and measured after 4 hrs by Western blot analysis; format: functional, cell-based; details: time 24.0 hrs
Outline: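 RAW 264.7 cells were LPS/IFNγ-stimulated after inhibitor exposure, then lysed in Hepes/Triton buffer containing DTT, butyrate and protease inhibitors, freeze-thawed and cleared. Immunoblot with milk blocking and overnight primary antibody at 4 °C. Densitometry normalized to β-actin, LPS/IFNγ control set at 100%. Mean ± SD of 4 independent experiments.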

RAW264.7 [2] = assay: Antiinflammatory activity in mouse RAW264.7 cells assessed as effect on LPS/IFNgamma-induced IL-10 gene expression at 1 uM preincubated for 20 hrs followed by LPS/IFNgamma stimulation and measured after 4 hrs by RT-qPCR analysis; format: functional, cell-based; details: time 24.0 hrs
Outline: (§1)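 RAW 264.7 macrophages in DMEM/10% FBS received 1 μM RGFP966 for 20 h, with LPS/IFNγ for the last 4 h. Washed with cold DPBS, total RNA isolated, integrity checked by 28S/18S. RT-qPCR by comparative Ct (2−ΔΔCt), fold change versus LPS/IFNγ control. Mean ± SD of 3–5 independent experiments.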

Lung [3] = assay: Antiinflammatory activity in C57bl/6 mouse precision-cut lung slices assessed as upregulation of LPS/IFNgamma-induced Fizz1 gene expression at 1 to 10 uM preincubated for 20 hrs followed by LPS/IFNgamma stimulation and measured after 4 hrs by RT-qPCR analysis; format: functional, tissue-based; details: dose 1-10 µM, time 24.0 hrs
Outline: (§2)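 PCLS, 250 μm thick, cut from agarose-filled lungs of male C57bl/6 mice (24–28 g, 8–10 weeks). Three slices per well at 37 °C, 5% CO2. Slices received RGFP966 at 1 and 10 μM final for 20 h, with 10 ng/ml LPS and 10 ng/ml IFNγ stimulation. RNA isolated; RT-qPCR fold change versus LPS/IFNγ control by 2−ΔΔCt. Mean ± SD, n = 3–5.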

RAW264.7 [4] = assay: Antiinflammatory activity in mouse RAW264.7 cells assessed as down regulation of LPS/IFNgamma-induced IL-12b gene expression at 1 uM preincubated for 20 hrs followed by LPS/IFNgamma stimulation and measured after 4 hrs by RT-qPCR analysis; format: functional, cell-based; details: time 24.0 hrs; outline: as §1
HBE = assay: Antiinflammatory activity in HBE cells assessed as effect on LPS/IFNgamma-induced TNFalpha gene expression at 2 uM […] by RT-qPCR analysis; format: functional, cell-based; details: Homo sapiens
Outline: (§3)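 HBE cells (passage 73–103) or immortalized hASM cells (2–3 donors, passage 27–35), serum-starved. Then 2 μM RGFP966 for 20 h, with LPS/IFNγ for the last 4 h. Total RNA isolated; RT-qPCR by 2−ΔΔCt, fold change versus LPS/IFNγ control. Mean ± SD of 3–5 independent experiments.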

RAW264.7 [5] = assay: Antiinflammatory activity in LPS/IFNgamma-stimulated mouse RAW264.7 cells assessed as effect on HDAC2 mRNA expression preincubated for 20 hrs followed by LPS/IFNgamma stimulation and measured after 4 hrs by RT-qPCR analysis; format: functional, cell-based; details: time 24.0 hrs
HASMC [6] = assay: Antiinflammatory activity in HASMC cells assessed as effect on LPS/IFNgamma-induced IL-12b gene expression at 2 uM […] and measured after 4 hrs by RT-qPCR analysis; format: functional, cell-based; details: Homo sapiens; outline: as §3
[7] = biological target: Histone deacetylase 1 (Mus musculus) (UniProt O09106); assay: Effect on HDAC1 nuclear localization in LPS/IFNgamma-stimulated mouse RAW264.7 cells preincubated for 20 hrs followed by LPS/IFNgamma stimulation and measured after 1 hr by Western blot analysis; format: cell-based
Histone deacetylase 1 (Mus musculus), sequence (O09106 whole entry): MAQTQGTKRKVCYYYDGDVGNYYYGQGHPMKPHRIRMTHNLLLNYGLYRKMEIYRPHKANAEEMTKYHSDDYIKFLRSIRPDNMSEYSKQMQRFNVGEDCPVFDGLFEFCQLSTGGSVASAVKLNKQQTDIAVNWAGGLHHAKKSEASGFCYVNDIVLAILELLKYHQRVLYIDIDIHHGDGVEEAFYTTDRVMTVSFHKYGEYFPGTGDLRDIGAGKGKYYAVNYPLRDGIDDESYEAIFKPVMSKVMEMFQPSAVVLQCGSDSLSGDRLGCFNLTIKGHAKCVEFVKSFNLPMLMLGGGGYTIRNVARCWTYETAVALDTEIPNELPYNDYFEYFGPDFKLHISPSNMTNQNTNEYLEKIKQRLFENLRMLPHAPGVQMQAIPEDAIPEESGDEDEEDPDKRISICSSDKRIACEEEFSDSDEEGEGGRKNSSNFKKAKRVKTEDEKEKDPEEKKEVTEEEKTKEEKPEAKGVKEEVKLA
Outline: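 RAW 264.7 cells treated for 20 h, then 1 h LPS/IFNγ, and fractionated into nuclear and cytosolic parts. Fractions immunoblotted, with PARP-1 and β-actin as internal controls. Densitometry with vehicle control set at 100%. Mean ± SD of 3–4 independent experiments.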

RAW264.7 [8] = assay: Antiinflammatory activity in mouse RAW264.7 cells assessed as down regulation of LPS/IFNgamma-induced IL-6 gene expression at 1 uM preincubated for 20 hrs followed by LPS/IFNgamma stimulation and measured after 4 hrs by RT-qPCR analysis; format: functional, cell-based; details: time 24.0 hrs; outline: as §1
Lung [9] = assay: Antiinflammatory activity in C57bl/6 mouse precision-cut lung slices assessed as upregulation of LPS/IFNgamma-induced IkappaBalpha expression at 1 to 10 uM preincubated for 20 hrs followed by LPS/IFNgamma stimulation and measured after 4 hrs by Western blot analysis; format: functional, tissue-based; details: dose 1-10 µM, time 24.0 hrs
HASMC [10] = assay: Cytotoxicity against HASMC cells assessed as reduction in cell viability at 2 uM measured after 20 hrs by MTS assay; format: toxicity, cell-based; details: human
Outline: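 MTS viability assay. RAW 264.7 cells seeded at 25,000 cells/cm2; HBE and hASM cells at 70% confluency and serum-starved for 24 h. Exposure for 20 h with LPS/IFNγ stimulation. MTS reagent added for 1 h at 37 °C in the dark, absorbance read at 490 nm. LPS/IFNγ-stimulated cells without inhibitor set at 100%.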

Lung [11] = assay: Antiinflammatory activity in C57bl/6 mouse precision-cut lung slices assessed as down regulation of LPS/IFNgamma-induced iNOS gene expression at 1 to 10 uM preincubated for 20 hrs followed by LPS/IFNgamma stimulation and measured after 4 hrs by RT-qPCR analysis; format: functional, tissue-based; details: dose 1-10 µM, time 24.0 hrs; outline: as §2
[12] = biological target: T1, Histone deacetylase 3 (Mus musculus) (UniProt O88895); assay: Inhibition of HDAC3 in mouse RAW264.7 cells assessed as effect on histone H4 peptide (GKGGKGLGKGGAKR) acetylation measured after 20 hrs by LC-MS/MS analysis; format: cell-based
T1 sequence (whole entry): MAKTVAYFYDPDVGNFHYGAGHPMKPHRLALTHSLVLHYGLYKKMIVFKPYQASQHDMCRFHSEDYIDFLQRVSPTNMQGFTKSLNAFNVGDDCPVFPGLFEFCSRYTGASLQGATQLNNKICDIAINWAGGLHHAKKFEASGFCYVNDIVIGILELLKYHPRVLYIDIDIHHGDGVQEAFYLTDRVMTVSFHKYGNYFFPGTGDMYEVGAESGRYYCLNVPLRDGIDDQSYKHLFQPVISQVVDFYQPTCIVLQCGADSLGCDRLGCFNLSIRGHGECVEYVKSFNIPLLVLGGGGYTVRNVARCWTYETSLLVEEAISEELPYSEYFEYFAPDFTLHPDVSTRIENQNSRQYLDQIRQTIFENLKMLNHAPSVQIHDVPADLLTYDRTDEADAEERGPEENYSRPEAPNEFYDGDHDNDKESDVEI
Outline: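 Histones from RAW 264.7 (20 h treatment) run on 15% SDS-PAGE (7 μg), Coomassie-stained H3/H4 bands excised, destained, and chemically acetylated with acetic anhydride-d6 in 1 M ammonium bicarbonate; endogenous lysine acetylation ratio derived by mass spectrometry from deuterated versus non-deuterated acetyl mass difference.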

Lung [13] = assay: Antiinflammatory activity in C57bl/6 mouse precision-cut lung slices assessed as effect on LPS/IFNgamma-induced HDAC2 expression at 1 to 10 uM preincubated for 20 hrs followed by LPS/IFNgamma stimulation and measured after 4 hrs by Western blot analysis; format: functional, tissue-based; details: dose 1-10 µM, time 24.0 hrs

Nc1cc(F)ccc1NC(=O)/C=C/c1cnn(C/C=C/c2ccccc2)c1
Activity (RAW264.7 [1]): Active
Activity (RAW264.7 [2]): inactive
Activity (Lung [3]): Active
Activity (RAW264.7 [4]): Active
Activity (HBE): inactive
Activity (RAW264.7 [5]): inactive
Activity (HASMC [6]): inactive
Activity [7]: inactive
Activity (RAW264.7 [8]): Active
Activity (Lung [9]): Active
Activity (HASMC [10]): Non-Toxic
Activity (Lung [11]): Active
inhibition [12]: inactive
Activity (Lung [13]): inactive
